From PubChem
PAFAH2 FP inh: PAFAH2 (human) inhibition. inhibition, % at 3.39 µM. recombinant PAFAH2, FP-rhodamine activity probe, fluorescence polarization. 340,000 tested, 0.99% active;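 active means inhibition above the mean over all tested compounds plus 3 SD, cut at about 30% in these data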;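 further: inhibitors block probe labeling of enzyme so polarization drops; 0% = enzyme with DMSO and 100% = wells lacking PAFAH2 protein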
pPAFAH FP inh: inhibitors of human plasma PAF acetylhydrolase (pPAFAH); inhibition, % at 3.39 µM; Q13093; 330,000 tested, 1.5% active; recombinant pPAFAH, FP-rhodamine probe fluorescence polarization;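 active means inhibition above the mean inhibition across the screen plus 3 SD, cut at about 25% in these data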;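 further: inhibitors block binding of the rhodamine activity-based probe so polarization drops; 0% = enzyme with DMSO and 100% = wells lacking pPAFAH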
ASAP1 GAP inh: blocks human ASAP1-stimulated Arf1 GTP hydrolysis; 360,000 tested, 0.19% active; inhibition, % at 16.5 µM; GDP FP detection; Q9ULH1; in the data active means inhibition above about 25%;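 further: 0% = vehicle with enzyme and substrate and 100% = no enzyme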
PAFAH1B2 FP inh: blocks human PAF acetylhydrolase 1b catalytic subunit 2 | inhibition, % at 3.39 µM | P68402 | 340,000 tested, 1.2% active | recombinant PAFAH1B2, FP-rhodamine activity probe, fluorescence polarization | AID 492953;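 active means inhibition above the mean of all tested compounds plus 3 SD, cut at about 24% in these data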;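 further: 0% = enzyme with DMSO and 100% = wells lacking PAFAH1B2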
Target sequence (P68402 whole entry, looked up): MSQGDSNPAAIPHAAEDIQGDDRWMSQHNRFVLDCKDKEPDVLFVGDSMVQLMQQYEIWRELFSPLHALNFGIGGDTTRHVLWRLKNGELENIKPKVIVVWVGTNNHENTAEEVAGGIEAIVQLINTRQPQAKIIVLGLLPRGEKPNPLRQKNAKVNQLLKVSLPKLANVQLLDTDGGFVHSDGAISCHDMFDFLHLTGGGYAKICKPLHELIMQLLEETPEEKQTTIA
ARFGAP1 inhibitor: rat ARFGAP1 inhibition | Q62848 | Arfgap1-stimulated ARF1 GTP hydrolysis, GDP FP detection | inhibition, % at 16.5 µM | 360,000 tested, 0.26% active;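 active means inhibition above a per-plate limit, mean inhibition of low control wells plus 3 SD, cut at about 25% in these data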;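 further: 0% = DMSO wells with enzyme and 100% = wells lacking Arfgap1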
Target sequence (Q62848 1-136 limits assumed): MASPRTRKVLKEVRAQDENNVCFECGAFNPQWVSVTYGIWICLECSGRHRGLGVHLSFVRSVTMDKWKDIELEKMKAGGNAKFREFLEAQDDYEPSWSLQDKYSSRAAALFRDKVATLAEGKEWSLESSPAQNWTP
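Assay system: Rat Arfgap1 GAP domain (His6, aa 1-136), purified enzyme | Buffer or medium: HEPES 25 mM pH 7.5, NaCl 150 mM, MgCl2, DTT | Schedule: GTP hydrolysis reaction 2 h at 25 °C | Signal: FP of antibody-bound GDP Alexa 633 tracer, ex 620/em 688 nm | Measure: Percent inhibition of Arfgap1-stimulated GTP hydrolysis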
PAFAH1B3 FP inh: inhibitors of human PAFAH1B3. Q15102. recombinant PAFAH1B3, FP-rhodamine probe, fluorescence polarization. inhibition, % at 3.39 µM. 340,000 tested, 0.28% active;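 active means inhibition above the screen-wide average of all tested compounds plus 3 SD, cut at about 25% in these data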;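 further: 0% = enzyme with DMSO only and 100% = wells lacking PAFAH1B3 protein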
PAFAH2 FP conf: PAFAH2 (human) inhibition, confirmed. shares compounds with PAFAH2 FP inh. recombinant PAFAH2, FP-rhodamine activity probe, fluorescence polarization. inhibition, % at 3.39 µM. 2,300 tested, 65% active;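 active means mean inhibition over three repeats above a set limit taken from the earlier primary screen, cut at about 30% in these data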;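 further: inhibitor blocks binding of rhodamine activity probe so polarization falls; 0% = enzyme with DMSO and 100% = wells lacking PAFAH2 protein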
Active calls of the source: *; · = not tested or not shown. This is a sample that favours compounds with a hit; in the whole collection about 2.8% have one here.

SMILES | PAFAH2 FP inh | pPAFAH FP inh | ASAP1 GAP inh | PAFAH1B2 FP inh | ARFGAP1 inhibitor | PAFAH1B3 FP inh | PAFAH2 FP conf
COc1cccc(/C=C/C(=O)OCC(=O)Nc2ccc3c(c2)OCCO3)c1 | · | · | 12.7 | · | 10.5 | · | ·
CCCCNC(=O)COC(=O)c1ccc(SC)cc1OC | 45.9* | 11.7 | -6.2 | 4.5 | 3.0 | 6.7 | 22.7
O=C(COC(=O)C1=Cc2ccccc2OC1)NCc1ccccc1 | 31.4* | 2.7 | 6.5 | 1.7 | 0.5 | 0.0 | 23.4
CCN(CC)S(=O)(=O)c1cccc(-n2c(O)c(C=Nc3ccccc3C(=O)O)c3ccccc3c2=O)c1 | 88.9* | 10.5 | -9.3 | 2.7 | 1.3 | 0.3 | 73.1*
COc1cccc(N2CCN(C(=O)C3CCCN(c4ncnc5c4nc4n5CCCCC4)C3)CC2)c1 (centres undefined) | 6.9 | 7.3 | -2.0 | 0.1 | -6.9 | 3.6 | ·
COc1ccc(/C=C/C(=O)OCC(=O)NCCCc2ccccc2)cc1OC | 52.0* | 11.1 | 9.8 | 0.6 | 11.1 | 3.7 | 40.0*
Cc1c(C)n(CC(O)CSc2ccccc2)c2ccccc12 (centres undefined) | · | · | -1.5 | · | 17.0 | · | ·
Cc1ccc(OCC(=O)NNC(=O)CSC(=S)N2CCCC2)cc1 | 10.6 | · | 6.2 | 4.9 | -6.9 | 7.6 | ·
O=C(Nc1ccc(Cl)cc1)c1csc([C@@H]2O[C@H](CO)[C@@H](O)[C@H]2O)n1 | · | · | 0.0 | · | -11.1 | · | ·
Cc1ccc(CN(C)C(=O)CCNS(=O)(=O)c2ccccc2)o1 | 6.4 | -4.6 | -4.2 | 7.5 | -9.5 | 5.1 | ·
CCNC(=O)C1(C)CCCN(Cc2ccc(Oc3ccccc3)cc2)C1 (centres undefined) | · | · | -4.5 | · | -1.9 | · | ·
CC(C)(C)C(c1nc2ccccc2[nH]1)n1c(-c2cccc(S(C)(=O)=O)c2)nc2ccccc21 (centres undefined) | · | · | -0.9 | · | -3.5 | · | ·
O=C(CC(=O)NC1CCCCC1)N/N=C/c1ccc(Cl)cc1 | 6.8 | -1.7 | -11.5 | 6.6 | -4.9 | 4.8 | ·
O=C(OCC(=O)C12CC3CC(CC(C3)C1)C2)c1cccnc1Cl | 47.0* | 8.2 | 7.8 | 9.2 | -5.2 | 3.4 | 37.0*
CCN(CC)S(=O)(=O)c1ccc(/C=C/C(=O)OCC(=O)NCc2ccc3c(c2)OCO3)cc1 | 47.9* | 13.5 | 1.4 | 3.7 | 1.6 | 4.4 | 30.1*
O=C(COC(=O)c1ccc(F)cc1F)Nc1cc(S(=O)(=O)N2CCOCC2)ccc1Cl | 34.4* | · | -9.2 | 3.1 | -2.2 | 10.8 | 20.5
CCSC1=NSC2=NC(=O)/C(=C\c3coc4ccccc4c3=O)C(=N)N12 | 32.6* | 6.7 | 0.5 | 11.2 | 5.9 | 6.7 | 21.0
CSc1nc2[nH]c(=O)n(O)c(=O)c2n1Cc1ccccc1 | 37.5* | · | -0.4 | 13.2 | -13.1 | -6.2 | 7.7
O=C(COC(=O)c1ccccc1Br)NC1CCCC1 | 51.9* | 7.3 | 3.3 | 5.7 | 15.2 | 4.0 | 35.0*
Cc1cc(C)c(NC(=O)COC(=O)/C=C/c2cccs2)c(C)c1 | 35.5* | 2.8 | 10.7 | 2.9 | -4.2 | -11.6 | 31.1*
O=C(COC(=O)/C=C/c1ccc2c(c1)OCO2)NCc1ccccc1 | 55.2* | -4.4 | -6.7 | 2.4 | 2.2 | 6.3 | 41.8*
CC(=O)c1ccc(NC(=O)c2cn(-c3ccccc3)nc2-c2ccncc2)cc1 | -18.9 | -3.7 | 6.3 | -8.9 | -10.0 | -6.9 | ·
COc1ccc(CCn2c(S)nc3ccccc3c2=O)cc1 | -4.0 | -1.8 | 0.5 | -0.6 | 2.6 | 4.8 | ·
CCCCNC(=O)c1onc(CSc2cc(C)cc(C)c2)c1C(=O)O | 37.9* | -0.6 | -8.2 | 4.6 | 9.4 | 11.0 | 27.1
CCOC(=O)[C@]12CCC=C1N(Cc1ccc3c(c1)OCO3)C(=O)[C@H](CC(=O)NCc1cccc(C(F)(F)F)c1)C2 | · | · | 6.1 | · | -5.5 | · | ·
Cc1ccc(C(=O)OCC(=O)NC2CCCC(C)C2C)cc1S(=O)(=O)N1CCCCC1 (centres undefined) | 39.4* | 13.4 | -8.9 | 4.0 | -4.8 | 8.8 | 16.4
CCCCCCc1cc2cc(S(=O)(=O)c3ccc(F)cc3)c(=O)oc2cc1O | 7.6 | 13.9 | -1.7 | 0.7 | -6.3 | 1.6 | ·
